The results in this text go back to PubChem BioAssay.

Each structure is given as a SMILES string. Calls of active or inactive are those of the source.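 How the source made its calls, unless noted: active means inhibition above 20% together with a positive visual image hit; inconclusive means visual image hit but inhibition not above 20%; inactive means no visual image hit.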

Assay [1] in a line: inhibitors of TNFa-induced NFkB p65 translocation, primary screen, imaging, HUVEC, MLSMR starter and 10KST1 sets (AID 438).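 Further: compound added about 3h40 before a 20 min TNFalpha stimulation.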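 On inhibition: signal is the nuclear over cytoplasmic p65 intensity ratio per well.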 To be noted: HUVEC TNFa-induced p65 nuclear translocation; cell count: measured here: nuclei count (cytotoxicity indicator), at 2.08 µM; inhibition: at 2 µM, stronger effect = higher value, 0% TNFa-plus-vehicle, 100% no-TNFa wells.
The nature of assay [2]: reduction of polyQ htt aggregates in cells – imaging, exon1htt(103Q)mCFP cells, high-content imaging, primary screen (AID 483;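 active means visual image review flags a hit and inhibition of aggregation exceeds 20%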;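 further: compound exposure lasted 3 days before fixation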;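 on nuclei count: percent of the per-plate median nuclei count of sample wells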). To be noted: exon1htt(103Q)mCFP cell line, aggregate imaging, at 2 µM; inhibition of aggregation: stronger effect = higher value; nuclei count: measured here: cell count, toxicity.
Assay [3] can be described thus: endothelial E-selectin expression blockers – imaging, HUVEC, immunofluorescence, MLSMR starter and 10KST1 sets, primary screen (AID 487;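 active means visually confirmed hit in the image check and inhibition above 20%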;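 on inhibition: signal is fraction of cell area covered by stained E-selectin grains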;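 on nuclei count: 100% = median nuclei count of all wells on the same plate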). To be noted: HUVEC TNFalpha-induced E-selectin immunofluorescence imaging, at 2 µM; inhibition: stronger effect = higher value; nuclei count: measured here: cell number, toxicity.
The target of assay [4] is Voltage-gated potassium channel subunit beta-2 (Rattus norvegicus) (UniProt P62483). Nature of the assay: inhibitors of rat Kvbeta2 reductase activity – biochemical, NADPH fluorescence, primary screen (AID 622;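 active means fluorescence slope higher than the sample average by over 3 SD, cut at about -0.22 in these data, passing the limit was not always enough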;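 further: slope of raw intensity against log time taken from 70 to 1610 s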). To be noted: recombinant KvBeta, 4-cyanobenzaldehyde reduction, at 10 µM, stronger effect = higher value.
Voltage-gated potassium channel subunit beta-2 (Rattus norvegicus), sequence (P62483 whole entry, looked up): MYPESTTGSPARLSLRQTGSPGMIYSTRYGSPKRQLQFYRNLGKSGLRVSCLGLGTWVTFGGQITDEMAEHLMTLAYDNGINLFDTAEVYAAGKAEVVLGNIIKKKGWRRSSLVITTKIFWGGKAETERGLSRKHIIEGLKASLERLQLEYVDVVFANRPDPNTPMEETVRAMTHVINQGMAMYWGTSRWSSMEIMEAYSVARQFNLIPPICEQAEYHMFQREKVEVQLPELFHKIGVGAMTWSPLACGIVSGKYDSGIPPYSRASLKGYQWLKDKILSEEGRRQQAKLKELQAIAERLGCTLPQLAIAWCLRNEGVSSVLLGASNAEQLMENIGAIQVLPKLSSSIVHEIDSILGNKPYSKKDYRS
The target is the same in assay [5]. Kind of assay: enhancers of rat Kvbeta2 NADPH turnover – biochemical, NADPH fluorescence, primary screen (AID 623;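 active means NADPH fluorescence slope more negative than the mean of all samples by about 3 SD, 99.7% confidence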;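 further: fluorescence intensity change per second fitted from 20 to 320 s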). To be noted: Recombinant KvBeta, NADPH fluorescence decrease slope, 10 min; at 10 µM; stronger effect = lower value.
Assay [6] concerns the target Muscarinic acetylcholine receptor M4 (Homo sapiens) (UniProt P08173). Kind of assay: M4-linked GIRK flux change, two-sided – cell-based, HEK293 M4/GIRK, thallium flux, BTC-AM, M4 allosteric agonist project, primary screen (AID 625;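 active means fluorescence slope after compound addition differing from the mean of all tested samples at 99.7% confidence, mostly higher but some lower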;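 further: thallium influx through GIRK channels coupled to M4 in HEK293 cells with BTC-AM dye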). To be noted: at 10 µM, actives lie on both sides. The essentials:
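Material: M4/GIRK1/GIRK2 stable HEK293 cell line. Medium: pH 7.3 thallium assay buffer. Dosing: single compound concentration, 10 µM final. Schedule: 1 h dye loading, 2 min kinetic read. Measured by: kinetic fluorescence with BTC-AM dye. Read-out: post-addition slope, 15–24 s, of baseline-normalized fluorescence. Benchmarks: carbachol and DMSO controls.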

A short description of assay [7]: blockers of RIG-like receptor reporter activation – cell-based, Sendai virus stimulus, luciferase, 10K MLSCN set, TLR/RLR signaling modifier project, primary screen (AID 602276;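 active means inhibition at or above 50% at 10 µM; inactive means inhibition below 50%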;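 further: firefly luciferase from ISG56 promoter only with Renilla not read in this screen; 0% = Sendai virus plus DMSO and 100% = medium plus DMSO without virus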). To be noted: HEK293 RL24 IRF3 luciferase reporter, at 10 µM, stronger effect = higher value. A general note: In a reporter assay the amount or activity of a reporter protein is the signal.
The nature of assay [8]: TLR3 IRF3 reporter activation blockers – cell-based, poly I:C stimulus, luciferase, 10K MLSCN set, primary screen (AID 602277;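 active means inhibition of the reporter signal at or above 50%; inactive means inhibition below 50%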). To be noted: HEK293-TLR3 RL24 IRF3 luciferase reporter, at 10 µM, stronger effect = higher value.

Muscarinic acetylcholine receptor M4 (Homo sapiens), sequence (P08173 whole entry, looked up): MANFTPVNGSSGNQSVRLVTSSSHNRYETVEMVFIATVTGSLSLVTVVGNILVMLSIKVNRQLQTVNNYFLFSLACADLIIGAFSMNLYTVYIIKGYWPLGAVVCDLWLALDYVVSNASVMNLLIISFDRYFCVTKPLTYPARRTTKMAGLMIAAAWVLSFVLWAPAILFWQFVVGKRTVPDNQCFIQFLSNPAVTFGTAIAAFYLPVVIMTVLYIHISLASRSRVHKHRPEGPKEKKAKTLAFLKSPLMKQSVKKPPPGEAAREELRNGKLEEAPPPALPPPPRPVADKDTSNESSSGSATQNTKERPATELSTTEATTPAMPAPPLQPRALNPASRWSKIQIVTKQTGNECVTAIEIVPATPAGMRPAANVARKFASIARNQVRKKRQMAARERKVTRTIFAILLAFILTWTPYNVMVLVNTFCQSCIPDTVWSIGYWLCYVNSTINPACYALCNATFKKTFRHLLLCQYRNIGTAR

For `Cc1cccc(NCc2ccccc2O)c1`, the cell count in assay [1] amounted to 454. For the same compound, the inhibition is 4.9% (inactive) in assay [1], 10.3% (inactive) in assay [3], 10.1% (inactive) in assay [7] and 3.99% (inactive) in assay [8]. Besides, the inhibition of aggregation in assay [2] was 1.3% (inactive). The nuclei count amounted to 94.5% in assay [2] and 104% in assay [3]. Further, the figures for the fluorescence slope in assay [4] and in assay [6] were -0.55 (inactive) and 0.00568 (inactive), respectively. In assay [5], the NADPH fluorescence slope is -2.3e-05 (inactive).
On to `O=C(NCc1cccs1)C(Cc1ccccc1)NS(=O)(=O)c1cccs1` (stereo not drawn), for which the cell count in assay [1] worked out at 469. The inhibition is -1.7% (inactive) in assay [1], -26.1% (inactive) in assay [3], 14.7% (inactive) in assay [7] and 15.2% (inactive) in assay [8]. Further, the inhibition of aggregation in assay [2] is 0% (inactive). The nuclei count turned out to be 108% in assay [2] and 111% in assay [3]. Moreover, the fluorescence slope in assay [4] is -0.437 (inactive); in assay [6], 0.00454 (inactive). Further, the NADPH fluorescence slope in assay [5] was -0.000238 (active).
Consider `CCOc1ccccc1-c1nc(-c2ccc(NC(=O)Cc3ccccc3OC)cc2)no1`, for which the cell count in assay [1] was 484. Also, the inhibition in assay [1] is -5% (inactive); in assay [3] it was -54.6% (inactive); in assay [7], -18.2% (inactive); in assay [8], -34.8% (inactive). Besides, the inhibition of aggregation in assay [2] is -2.4% (inactive). Moreover, the nuclei count is 87.4% in assay [2] and 111% in assay [3]. For the same compound, the figures for the fluorescence slope in assay [4] and in assay [6] were -0.527 (inactive) and 0.0078 (inactive), respectively. Further, the NADPH fluorescence slope in assay [5] was -3.1e-05 (inactive).
On to `COC(=O)c1cccc(NC(=O)C2COc3ccccc3O2)c1C` (stereo not drawn), for which the cell count in assay [1] was 349. The inhibition was -3.3% (inactive) in assay [1], -10.1% (inactive) in assay [3], -2.98% (inactive) in assay [7] and -15.7% (inactive) in assay [8]. In assay [2], the inhibition of aggregation was 13.6% (inactive). The nuclei count in assay [2] was 102%; in assay [3], 96.5%. Besides, the fluorescence slope was -0.508 (inactive) in assay [4] and 0.0049 (inactive) in assay [6]. Besides, in assay [5], the NADPH fluorescence slope was -1.7e-05 (inactive).
Turning to `CC1(C)Cc2noc(N)c2C(C)(C)N1OC(=O)c1ccccc1`, the cell count in assay [1] turned out to be 322. Further, the inhibition in assay [1] was 2.4% (inactive); in assay [3], -48.1% (inactive); in assay [7], -2.74% (inactive); in assay [8], 5.08% (inactive). Also, in assay [2], the inhibition of aggregation was 1.8% (inactive). For the same compound, the values for the nuclei count in assay [2] and in assay [3] were 99% and 126%, respectively. Besides, the fluorescence slope is -0.463 (inactive) in assay [4] and 0.00527 (inactive) in assay [6]. In addition, in assay [5], the NADPH fluorescence slope was 1.8e-05 (inactive).
As to `CC(=O)c1cccc(NC(=O)N2C3CCC2CC(O)(c2cccnc2)C3)c1` (stereo not drawn), in assay [1], the cell count is 602. For the same compound, the inhibition was 9.7% (inactive) in assay [1], -27.6% (inactive) in assay [3], -7.02% (inactive) in assay [7] and 16.5% (inactive) in assay [8]. Besides, the inhibition of aggregation in assay [2] is -21.4% (inactive). Also, the nuclei count in assay [2] came to 104%; in assay [3], 106%. In addition, the fluorescence slope was -0.259 (inactive) in assay [4] and 0.0059 (inactive) in assay [6]. Besides, the NADPH fluorescence slope in assay [5] was 3.9e-06 (inactive).
For the compound `CC(NO)C(C)(C)NO` (stereo not drawn), the cell count in assay [1] was 331. Further, the inhibition in assay [1] was 4.4% (inactive); in assay [3], -18.8% (inactive); in assay [7], 3.35% (inactive); in assay [8] it was 10.7% (inactive). Besides, the inhibition of aggregation in assay [2] is -7.5% (inactive). In addition, the results for the nuclei count in assay [2] and in assay [3] were 101% and 126%, respectively. The values for the fluorescence slope in assay [4] and in assay [6] were -0.493 (inactive) and 0.00819 (inactive), respectively. The NADPH fluorescence slope in assay [5] is 9e-05 (inactive).
Consider `O=C(O)C1CCCN1C(=O)Nc1ccc(F)cc1` (stereo not drawn), for which, in assay [1], the cell count is 543. The inhibition is -32.6% (inactive) in assay [1], -32.7% (inactive) in assay [3], 8.17% (inactive) in assay [7] and 10.2% (inactive) in assay [8]. In addition, in assay [2], the inhibition of aggregation is 13.6% (inactive). Besides, the nuclei count in assay [2] was 91.3%; in assay [3], 98.5%. Also, the fluorescence slope was -0.301 (inactive) in assay [4] and 0.00613 (inactive) in assay [6]. In addition, the NADPH fluorescence slope in assay [5] is -4.9e-05 (inactive).
Consider `Cc1[nH]nc2c1C1(CCN(C(=O)c3ccccc3)CC1)C(C#N)=C(N)O2`, for which the cell count in assay [1] amounted to 316. Also, the inhibition was -17% (inactive) in assay [1], 23.5% (inactive) in assay [3], 26.8% (inactive) in assay [7] and 32.8% (inactive) in assay [8]. The inhibition of aggregation in assay [2] was 22.6% (inactive). The nuclei count stood at 74.8% in assay [2] and 114% in assay [3]. Also, the fluorescence slope in assay [4] is -0.598 (inactive); in assay [6], 0.00593 (inactive). The NADPH fluorescence slope in assay [5] was -2.2e-06 (inactive).
Regarding `CCC1c2ccc(C)n2CCN1C(=O)Nc1ccccc1OC` (stereo not drawn), the cell count in assay [1] turned out to be 551. Further, the inhibition in assay [1] was -15.9% (inactive); in assay [3] it was -63.1% (inactive); in assay [7], 3.56% (inactive); in assay [8], 3.42% (inactive). The inhibition of aggregation in assay [2] is 0.1% (inactive). Moreover, the nuclei count is 112% in assay [2] and 116% in assay [3]. For the same compound, the fluorescence slope in assay [4] is -0.402 (inactive); in assay [6] it was 0.00541 (inactive). Moreover, the NADPH fluorescence slope in assay [5] was -6.4e-05 (inactive).
On to `CCOC(=O)CS(=O)(=O)c1nc(-c2ccccc2)cc(C(F)(F)F)n1`, for which the cell count in assay [1] turned out to be 380. Further, the inhibition in assay [1] was 2.8% (inactive); in assay [3], -15.5% (inactive); in assay [7] it was 20.1% (inactive); in assay [8], 32.7% (inactive). In addition, the inhibition of aggregation in assay [2] is -12.2% (inactive). Also, the nuclei count in assay [2] was 102%; in assay [3], 116%. The fluorescence slope is -0.462 (inactive) in assay [4] and 0.00498 (inactive) in assay [6]. Besides, the NADPH fluorescence slope in assay [5] was -1.5e-05 (inactive).
For the compound `N#Cc1ccc(CSc2nnc(-c3cnccn3)o2)cc1`, in assay [1], the cell count came to 489. The inhibition was -15% (inactive) in assay [1], -60.9% (inactive) in assay [3], 2.28% (inactive) in assay [7] and 5.14% (inactive) in assay [8]. Also, the inhibition of aggregation in assay [2] is -20.4% (inactive). Moreover, the results for the nuclei count in assay [2] and in assay [3] were 106% and 105%, respectively. The results for the fluorescence slope in assay [4] and in assay [6] were -0.555 (inactive) and 0.00528 (inactive), respectively. Besides, the NADPH fluorescence slope in assay [5] was -5.1e-06 (inactive).
For the compound `COCC(=O)N(Cc1ccc(OC)cc1)Cc1nc2ccccc2c(=O)[nH]1`, in assay [1], the cell count is 351. Moreover, the inhibition is 6.5% (inactive) in assay [1], -57.4% (inactive) in assay [3], 17.3% (inactive) in assay [7] and 26.3% (inactive) in assay [8]. Also, the inhibition of aggregation in assay [2] was -0.1% (inactive). For the same compound, the nuclei count in assay [2] was found to be 91.9%; in assay [3], 117%. Moreover, the fluorescence slope is -0.572 (inactive) in assay [4] and 0.00687 (inactive) in assay [6]. In addition, in assay [5], the NADPH fluorescence slope was -4.4e-05 (inactive).

The term inhibition denotes the relative decrease from the control value, in per cent.
